Screens deposited in PubChem BioAssay by several laboratories.
Only some compounds are listed: those with a hit (about 7.2% of all), similar ones and a draw of the others.
Ecoli tolC: E. coli tolC mutant growth inhibition; E. coli BW25113 tolC mutant growth, OD615; growth inhibition, % at 10 µM (by protocol); 65,000 tested, 2.2% active; AID 573;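 active means growth inhibition at or above a cutoff equal to the mean over every tested compound plus 3 SD, cut at about 60% in these data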;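 further: growth measured after 20 h incubation at 37 °C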
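Signal: optical density read at 615 nm; Assay system: E. coli ΔtolC::kan strain BW25113; Times: 20 h incubation with compound, 37 °C; Dosing: 10 µM final, single dose.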
PostGolgi ctrl: growth of the yeast control strain, post-Golgi counter-screen; efflux-deficient yeast background strain, growth absorbance A615, 16 h; inhibition, % at 10 µM; 98,000 tested, 5% active; AID 738
Ecoli WT expand: blocks growth of wild type E. coli BW25113; OD600 absorbance; growth inhibition, % at 100 µM; 98,000 tested, 0.15% active;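 active means growth inhibition above about 50% at one test dose, limit read from the data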;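 further: growth measured after 20 h incubation at 37 °C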
PostGolgi yeast: growth inhibition of a yeast mutant, post-Golgi transport screen. post-Golgi transport phenotypic cell assay. inhibition, % at 10 µM. 98,000 tested, 0.9% active. AID 739;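 further: yeast cells grown in 1536-well plates; yeast grown about 18 h at 30C before absorbance read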
PLAP activator: activates human placental alkaline phosphatase; P05187; purified PLAP enzyme, luminescent substrate read-out; stronger effect = higher value; activation fold at 20 µM; 96,000 tested, 1.2% active; in the data active means activation fold above about 2
Target sequence (P05187 whole entry, looked up): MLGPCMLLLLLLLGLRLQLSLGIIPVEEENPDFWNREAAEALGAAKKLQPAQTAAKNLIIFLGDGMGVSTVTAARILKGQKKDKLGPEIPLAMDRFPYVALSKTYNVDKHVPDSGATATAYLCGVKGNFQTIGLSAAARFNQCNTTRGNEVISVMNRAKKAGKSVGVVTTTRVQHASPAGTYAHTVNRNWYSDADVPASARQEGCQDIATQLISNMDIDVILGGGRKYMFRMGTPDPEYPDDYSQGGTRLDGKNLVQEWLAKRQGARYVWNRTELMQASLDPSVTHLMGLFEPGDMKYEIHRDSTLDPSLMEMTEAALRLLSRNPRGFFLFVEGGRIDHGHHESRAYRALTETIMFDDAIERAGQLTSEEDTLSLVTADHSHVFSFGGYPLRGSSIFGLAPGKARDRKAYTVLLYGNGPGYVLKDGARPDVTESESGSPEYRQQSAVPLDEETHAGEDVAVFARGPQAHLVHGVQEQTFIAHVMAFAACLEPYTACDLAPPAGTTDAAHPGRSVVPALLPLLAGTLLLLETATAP
* marks the source's active call; other numbers are inactive results; x = not tested or not shown. Unless noted, no stated cut-off is given here; in the data, active means inhibition above about 30%; inactive means the rest.

SMILES	Ecoli tolC	PostGolgi ctrl	Ecoli WT expand	PostGolgi yeast	PLAP activator
CCCC(C)NS(=O)(=O)c1ccc(OC)c(C)c1 (stereo not drawn)	x	11	3	1	0.8
N#Cc1c(NCCCO)nc(NCc2ccccc2)c2c1CCN(Cc1ccccc1)C2	x	20	-16	0	1.1
O=C(OCCCCN1C(=O)c2ccccc2C1=O)c1n[nH]c2ccccc12	34	28	3	0	2*
CN(CCO)c1nc(N)c2c(N)nc3c(c2c1C#N)CC(=O)N3C1CCCC1	x	6	-1	1	0.9
Oc1c(CN2CCCCC2)cc(Br)c2cccnc12	100*	8	100*	1	1.6
N#CC1=C(N)NC(SCc2ccccc2)=C(C#N)C12CCCCC2	62*	91*	16	103*	0.8
CCCCn1c(-c2ccc([N+](=O)[O-])cc2)n[nH]c1=S	x	0	5	-3	1
CCC(C)[C@H](NC(=O)NCc1ccccc1)C(=O)O (stereo partly drawn)	-12	45*	5	-2	1.1
CCC(=O)Nc1sc2c(c1C(N)=O)CCC2	-5	31*	-2	3	0.9
O=C(CCCc1ccccc1)N1CCc2ccccc21	5	7	0	2	0.9
Cc1ncsc1CCOC(=O)c1cccnc1	-4	7	0	-2	0.9
C=CCSc1nnc(-c2nnc(SCC=C)n2-c2ccccc2)n1-c1ccccc1	x	33*	-5	6	1.1
CC1CN(C2CCN(C(=O)c3ccccc3)CC2)CC(C)O1 (stereo not drawn)	0	8	-1	0	1.3
CCCCC(=O)c1c(O)c2ccccc2oc1=O	99*	3	-1	1	1.1
O=C(NC1CCCCC1)N1CCN(c2ncccn2)CC1	x	2	0	9	0.9
CCCC(c1nnnn1CS(=O)(=O)c1ccc(C)cc1)N1CCN(c2ccccc2)CC1 (stereo not drawn)	6	31*	-16	-8	0.9
CCn1c(SCC(=O)N2CCCC(C)C2)nnc1-c1ccc(S(=O)(=O)N2CCN(C)CC2)cc1 (stereo not drawn)	x	-3	-7	21	2*
O=C(C1COc2ccccc2O1)N1CCN(Cc2ccc3c(c2)OCO3)CC1 (stereo not drawn)	8	28	8	65*	1.5
CCOC(=O)c1cc(-c2ccccc2)sc1NC(=O)C(C)Sc1nnnn1C (stereo not drawn)	16	64*	-20	73*	1.8
CC(C)N(Cc1nc(-c2ccc(Cl)cc2)no1)C(=O)CCC1CCCC1	72*	35*	4	3	1.5
CC(=O)c1ccc(NS(=O)(=O)c2cccc(C)c2)cc1	0	4	7	-3	0.9
Cc1cccc(C)c1N(CC(=O)Nc1cc(Cl)ccc1Oc1ccccc1)S(C)(=O)=O	x	50*	-13	3	1.1
O=c1c2ccccc2nc(SCc2nnc(-c3ccccc3)o2)n1-c1ccc(F)cc1F	28	31*	-27	0	1.5
CCN(CC)c1nc(N)c2c(N)nc3c(c2c1C#N)CC(c1ccccc1)O3 (stereo not drawn)	76*	11	-4	5	1.1
Cc1ccc(NC(=O)c2cc([N+](=O)[O-])ccc2NCc2cccnc2)cc1	x	5	-13	-4	0.9
SMILES	Ecoli tolC	PostGolgi ctrl	Ecoli WT expand	PostGolgi yeast	PLAP activator
C=CCNC(=O)c1ccc2nc(-c3ccccc3)c(-c3ccccc3)nc2c1	x	36*	-3	8	1
Cc1ccc2oc(C(=O)NCc3ccc4c(c3)OCO4)c(C)c2c1	86*	28	-9	-1	1
CCOc1cccc2cc(-c3csc(NC(=O)CCC(=O)N4CCN(C)CC4)n3)c(=O)oc12	12	x	x	x	x
O=C(NC(C(=O)c1ccccc1)N1CCOCC1)c1cccs1 (stereo not drawn)	-9	33*	3	5	1.4
CC(=O)c1ccc(NC2=C(N3CCOCC3)C(=O)c3ccccc3C2=O)cc1	x	34*	-17	1	0.9
COc1ccc(NC(=O)c2cc3cc(OC)ccc3oc2=N)cc1	4	77*	-1	73*	0.9
O=C(COc1ccc(Br)cc1)N1CCC(c2ccccc2)C1 (stereo not drawn)	x	4	11	-11	1.3
O=[N+]([O-])c1ccc(/C=N/Nc2nc(-c3ccccc3)c3cc(Br)ccc3n2)o1	x	64*	-17	9	1.3
CCC1(C)Cc2ccccc2-c2nc(NCCO)n(-c3ccccc3)c(=O)c21 (stereo not drawn)	0	x	x	x	x
CCOC(=O)c1[nH]nc2c1C(=O)N(CC)C2=O	-10	22	-1	0	0.9
Cc1cc(C(=O)Cn2nnc(-c3ccc(Cl)cc3)n2)c(C)n1CC1CCCO1 (stereo not drawn)	28	33*	-1	22	x
O=C(c1cc(-c2cccs2)on1)N1CCN(C(c2ccccc2)c2ccccc2)CC1	x	4	-6	-13	1.2
Fc1ccc2c(c1)C1C=CCC1C(c1cc3c(cc1Br)OCO3)N2 (stereo not drawn)	x	28	-10	5	1
O=c1c2[nH]c3ccc(Br)cc3c2ncn1CCCn1ccnc1	-9	23	1	33*	1.1
CCc1cc2cc(C)cc(C)c2nc1SCC(=O)N1CCN(C(=O)c2ccco2)CC1	41	24	8	18	1
O=[N+]([O-])c1cc(Br)c(O)c(/C=N/Nc2nnnn2-c2cccc3ccccc23)c1	x	9	19	-4	1.7
CCOc1ccccc1N1CCN(Cc2ccc(Br)s2)CC1	97*	11	23	1	1.2
Cc1ccc(Cl)cc1NC(=O)COC(=O)C12CC3CC(CC(C3)C1)C2	x	36*	3	12	0.9
CC(C)C(NC(=O)C12CC3CC(CC(C3)C1)C2)C(=O)O (stereo not drawn)	-11	3	-15	-3	1
CC(=O)N1N=C(c2ccc3nccnc3c2)CC1c1ccccc1 (stereo not drawn)	x	27	-1	5	1.1
CCOc1ccc(OCC)c(NC(=O)Nc2ccc3c(c2)N(C)C(=O)CS3)c1	x	13	-2	-6	1.8
O=C(c1ccc(CS(=O)(=O)c2cccc(C(F)(F)F)c2)o1)N1CCN(c2ccccn2)CC1	-7	8	2	5	1.1
Cc1cc(N2CCN(C(=O)c3ccco3)CC2)n2nc(C)c(-c3ccccc3)c2n1	6	98*	-2	31*	1.9
CCCn1c(CCC(=O)O)ccc1-c1cccs1	14	4	4	3	1.3
Cc1nc(NC(=O)CSc2ccccc2N)sc1C	9	-5	10	2	0.9
CCN(CC)CCn1nc(C)nc1-c1ccccc1O	7	-6	3	40*	2.3*
CCC1CCCCN1CCCNC(=O)c1cn(CC(C)C)c(=O)c2cc(OC)c(OC)cc12 (stereo not drawn)	-23	8	7	4	2*
Cc1nc(SCC(=O)NCCc2ccccc2)nc(C)c1C	x	22	-3	-8	0.8
CCOC(=O)c1cnc(SC2CCc3ccccc3C2=O)nc1N (stereo not drawn)	22	21	-9	-6	1.4
COc1cccc(OCC(=O)N(Cc2nc(-c3ccc(Cl)cc3)no2)C(C)C)c1	63*	54*	-5	10	1.4
